Results from ChEMBL document CHEMBL1134528, “Heterocycle-containing retinoids. Discovery of a novel isoxazole arotinoid possessing potent apoptotic activity in multidrug and drug-induced apoptosis-resistant cells” (J Med Chem, 2001).

How the values were obtained:
[1] = system: HL-60; test: In vitro apoptotic activity in HL60 cells; type: functional, cell-based; conditions: Homo sapiens
How it was run: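 HL60 cells (2 × 10^5 per well, RPMI 1640 + 10% FCS) given increasing drug concentrations for 48 h; apoptosis scored morphologically under fluorescence microscopy after acridine orange/ethidium bromide labelling (chromatin condensation, apoptotic bodies), also by propidium iodide hypotonic-citrate flow cytometry as pre-G0G1 events; AC50 = concentration giving apoptosis in 50% of cells.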

[2] = system: HL-60; test: In vitro inhibition of HL60 cell proliferation; type: functional, cell-based; conditions: Homo sapiens
[3] = system: HL-60; test: Effect on monocyte associated antigen CD14 expression in differentiating HL-60 cells; type: functional, Homo sapiens
How it was run: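 HL60 cells (2 × 10^5) exposed to each retinoid for 6 days; differentiation scored by May Grunwald-Giemsa-stained cytospin morphology and two-colour direct immunofluorescence flow cytometry with FITC anti-human CD14 and PE anti-human CD11c mouse monoclonals, isotype antibodies as negative controls; value is % antigen-positive cells. Growth in RPMI 1640, 10% FCS, 37 °C, 5% CO2.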

[4] = system: SW 962; test: (§1) Percentage efficacy for Beta RARE transactivation in SW962 cells; type: functional, Homo sapiens; design: concentration or dose not given beside the values
How it was run: (§2)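 SW962 vulvar carcinoma cells (L15 medium, 10% FBS with <8 nM vitamin A) stably carrying RARE-tk-CAT reporter with endogenous receptors, treated 24 h in DMSO; CAT measured by ELISA, normalised to protein, triplicates; fold induction vs DMSO control. Efficacy = fold induction at highest concentration (10 µM) divided by that of 10 µM 9-cis-RA, ×100.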

[5] = system: SW 962; test: Potency against beta RARE transactivation in SW962 cells; type: functional, Homo sapiens
How it was run: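 Stably transfected SW962 RARE-tk-CAT reporter line treated 24 h with 10^-9 to 10^-5 M compound in DMSO, DMSO vehicle control; CAT protein by ELISA normalised to extract protein, triplicate treatments averaged to give fold RARE induction; EC50, the concentration for half-maximal activation, read from dose–response curves.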

[6] = system: HL-60; test: Apoptotic activity in retinoic acid resistant HL60R cells; type: functional, cell-based; conditions: Homo sapiens
How it was run: (§3)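 Cells were exposed to increasing drug concentrations for 48 h. Apoptosis was scored by fluorescence microscopy after acridine orange/ethidium bromide staining, with chromatin condensation and apoptotic bodies marking apoptotic cells and uniform ethidium staining marking necrosis. AC50 is the concentration inducing apoptosis in 50% of cells.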

[7] = system: HL-60; test: Inhibition of retinoic acid resistant HL60R cell proliferation; type: functional, cell-based; conditions: Homo sapiens
How it was run: (§4)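 Cells at 2 × 10^5 per well in 1 mL complete medium were exposed to increasing concentrations of each drug for 48 h. Viable cells were counted on a hemocytometer with trypan blue exclusion and expressed as percent of control proliferation. IC50 is the concentration giving 50% growth inhibition.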

[8] = system: HuT78; test: Apoptotic activity in retinoic acid resistant HUT78 cell lines; type: functional, cell-based; conditions: Homo sapiens; how it was run: as §3
[9] = system: HuT78; test: Inhibition of retinoic acid resistant HUT78 cell proliferation; type: functional, cell-based; conditions: Homo sapiens; how it was run: as §4
[10] = system: K562; test: Apoptotic activity in retinoic acid resistant K562 cells; type: functional, cell-based; conditions: Homo sapiens; how it was run: as §3
[11] = system: K562; test: Inhibition of retinoic acid resistant K562 cell proliferation; type: functional, cell-based; conditions: Homo sapiens; how it was run: as §4
[12] = system: SW 962; test: as §1; type: functional, Homo sapiens; how it was run: as §2

Compound | IC50 [2] [µM] | AC50 [1] [µM] | Activity [3] [%] | Efficacy [4] [%] | Potency [5] [µM] | further results
CC1(C)CCC(C)(C)c2cc(-c3cc(-c4ccc(C(=O)O)cc4)no3)ccc21 | 1 | 5 | – | 97.6 | 10 | AC50 [6]: 4.2 µM; IC50 [7]: 1.4 µM; AC50 [8]: 1.5 µM; IC50 [9]: 0.8 µM; AC50 [10]: 4.8 µM; IC50 [11]: 2.3 µM
CC1(C)CCC(C)(C)c2cc(C3CC(c4ccc(C(=O)O)cc4)=NO3)ccc21 (configuration not stated) | 75 | > 100 | 32.5 | 26.3 | 0.961 | –
CC1(C)CCC(C)(C)c2cc(COc3ccc(C(=O)O)cc3)ccc21 | > 100 | > 100 | – | – | – | –
CC1(C)CCC(C)(C)c2cc(-c3cc(-c4ccc(C(=O)O)cc4)on3)ccc21 | 80 | > 100 | 38.6 | 48 | 0.129 | –
CC1=C(/C=C/C(C)=C\C=C\C(C)=C\C(=O)O)C(C)(C)CCC1 [ALITRETINOIN] | – | – | – | – | 0.0169 | Efficacy [12]: 100%

The remaining molecules from weak to strong by IC50 [2], led by results:

IC50 [2] [µM] | Compound | AC50 [1] [µM] | Activity [3] [%] | Efficacy [4] [%] | Potency [5] [µM] | further results
68 | CC1(C)CCC(C)(C)c2cc(C3=NOC(c4ccc(C(=O)O)cc4)C3)ccc21 (configuration not stated) | > 100 | 42.8 | 46.5 | 2.86 | –
60 | CC1(C)CCC(C)(C)c2cc(CNc3cccc(C(=O)O)c3)ccc21 | 99 | – | – | – | –
58 | CN(Cc1ccc2c(c1)C(C)(C)CCC2(C)C)c1ccc(C(=O)O)cc1 | 95 | – | – | – | –
49 | CC1(C)CCC(C)(C)c2cc(CNc3ccccc3C(=O)O)ccc21 | 88 | – | – | – | –
40 | CC1(C)CCC(C)(C)c2cc(CNc3ccc(C(=O)O)cc3)ccc21 | 70 | – | 64.5 | 0.671 | –
18 | CC1=C(/C=C/C(C)=C/C=C/C(C)=C/C(=O)O)C(C)(C)CCC1 [TRETINOIN] | > 100 | 0 | – | – | –
